Screening data from PubChem BioAssay.
m5-HT2A agonist – mouse HTR2A agonism via beta-arrestin recruitment. P35363. activation, % at 7.6 µM. actives 0.66% (n = 360,000). CHO-K1 mHTR2A beta-arrestin complementation, luminescence; percent of 30 µM serotonin response;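 active = activation above a run cutoff, the mean activation of all tested compounds plus 3 SD, cut at about 14% in these data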;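 also: 0% = plate median of compound wells and 100% = 30 µM serotonin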
AHR activator – human AHR activation; AID 2796; actives 2.5% (n = 320,000); activation, % at 5 µM; P35869; AHR-responsive luciferase reporter cells, luminescence; in the data active = activation above about 47%;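 also: 0% = vehicle wells and 100% = reference agonist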
Target sequence (P35869 whole entry, looked up): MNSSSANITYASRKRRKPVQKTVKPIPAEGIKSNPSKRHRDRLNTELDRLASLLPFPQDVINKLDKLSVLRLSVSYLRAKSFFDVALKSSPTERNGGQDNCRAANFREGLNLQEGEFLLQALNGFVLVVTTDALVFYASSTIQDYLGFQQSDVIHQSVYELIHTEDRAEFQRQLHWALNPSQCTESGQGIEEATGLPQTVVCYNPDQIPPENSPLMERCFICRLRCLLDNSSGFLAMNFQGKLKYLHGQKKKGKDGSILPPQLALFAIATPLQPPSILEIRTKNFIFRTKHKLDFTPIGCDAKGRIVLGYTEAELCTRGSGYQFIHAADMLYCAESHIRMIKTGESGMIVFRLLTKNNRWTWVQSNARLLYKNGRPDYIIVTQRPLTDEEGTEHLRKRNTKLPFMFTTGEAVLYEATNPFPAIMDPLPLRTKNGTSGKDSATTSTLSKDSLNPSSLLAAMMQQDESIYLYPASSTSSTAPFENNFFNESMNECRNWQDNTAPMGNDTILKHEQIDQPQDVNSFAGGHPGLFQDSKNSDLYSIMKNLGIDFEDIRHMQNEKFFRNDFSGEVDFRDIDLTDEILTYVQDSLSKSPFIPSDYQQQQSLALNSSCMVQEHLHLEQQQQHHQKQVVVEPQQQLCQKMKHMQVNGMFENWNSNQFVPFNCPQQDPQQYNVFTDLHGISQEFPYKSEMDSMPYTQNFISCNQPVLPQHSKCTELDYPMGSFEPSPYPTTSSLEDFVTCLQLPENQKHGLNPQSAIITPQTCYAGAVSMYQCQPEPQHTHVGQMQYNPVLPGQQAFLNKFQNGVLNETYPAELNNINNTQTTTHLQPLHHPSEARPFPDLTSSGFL
FXN GAA850 act – activators of GAA850 frataxin (FXN) promoter; actives 0.56% (n = 360,000); HEK293 lucGAA850 FXN promoter luciferase reporter, 24 h; percent of 10 µM SAHA response; activation, % at 6 µM; AID 540364;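 active = activation above the average of all compounds screened plus 3 SD, cutoff fixed separately per campaign, cut at about 7.5% in these data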;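 also: 0% = DMSO wells and 100% = 10 µM SAHA wells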
MC4R barr agon – human MC4R agonism via beta-arrestin. activation, % at 8.9 µM. AID 540308. P32245. actives 0.98% (n = 360,000). U2OS MC4R beta-arrestin complementation, luminescence; percent of melanotan II response, DMSO zero;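 active = activation above a per-plate cutoff, the mean activation of sample wells on that plate plus 3 SD, cut at about 8% in these data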
MC4R antagonist – human MC4R antagonism in cAMP assay | P32245 | MC4R-expressing cells, MTII-stimulated cAMP, LANCE TR-FRET | inhibition, % at 6.5 µM | actives 0.48% (n = 360,000);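 active = inhibition above its plate's cutoff, the mean of tested wells on that plate plus 3 SD, cut at about 29% in these data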;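 also: 0% = Melanotan II alone and 100% = Melanotan II plus saturating MCL0020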
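Assay system: U2OS-MC4R stable cell line; Also added: Melanotan II; Technique: Eu-cAMP/anti-cAMP TR-FRET, emission 671 nm; Times: 30-min compound, 1-h challenge, 1-h detection, room temperature.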
* hit, by the source's call; . = no result shown. A selection: hits, their analogues and other compounds. The true share with any hit is near 4.7%.

SMILES	m5-HT2A agonist	AHR activator	FXN GAA850 act	MC4R barr agon	MC4R antagonist
CCn1c2ccccc2c2cc(NS(=O)(=O)c3ccccc3C)ccc21	-4	73*	-1	-3	-6
O=C(CCC(=O)Nc1ccccc1Cl)N/N=C/c1c[nH]c2ccccc12	22*	25	2	1	2
CC1=NN(C(N)=S)C(=O)C1N=Nc1cccc([N+](=O)[O-])c1 (centres undefined)	3	63*	3	-2	3
COc1ccc(-c2[nH]ncc2CN2CCCC(C(=O)c3cccc(OC)c3)C2)cc1 (centres undefined)	-6	73*	3	0	9
CCc1nc2ccc(C(=O)Nc3cc(-c4ccccc4)ccc3OC)cn2c1N(C=O)CCC(C)C	-2	.	-1	1	0
Nn1cc(-c2ccccc2)nc1SCC(=O)N1CCN(S(=O)(=O)c2ccccc2)CC1	-5	52*	-2	-2	5
COc1cccc2[nH]c3c(N4CCN(Cc5ccc6c(c5)OCO6)CC4)ncnc3c12	.	73*	.	.	.
Cc1ccc(S(=O)(=O)NCC(=O)OC(C)C(=O)c2ccccc2)cc1 (centres undefined)	0	-1	3	0	22
CCCc1cc(NCCCn2ccnc2)n2nc(C)c(-c3ccccc3)c2n1	-1	63*	-1	-1	3
Cc1ccc(O)c(N=CC2=C(O)c3ccccc3C2=O)c1	2	78*	4	3	-4
COc1ccc(/C=N/Nc2cc(N(C)C)nc(N(C)C)n2)cc1	-4	49*	1	1	4
CCOC(=O)C1(C)CCN1C(=O)CSc1ccccc1 (centres undefined)	6	.	1	-1	13
CC1CCCN(C(=O)COc2ccc3c(c2)OCO3)C1 (centres undefined)	8	52*	3	-4	-2
CCOc1ccc(S(=O)(=O)N2CCC(C(=O)NCc3ccccc3CN3CCCC3)CC2)cc1	-7	-1	0	0	3
CC(=O)C1=CCC(c2ccccc2)N(Cc2ccccc2)C1 (centres undefined)	7	.	.	.	.
O=C(CN1C(=O)c2ccccc2C1=O)C(O)CN1C(=O)c2ccccc2C1=O (centres undefined)	-4	.	.	.	.
Cc1ccc(S(=O)(=O)N2CCC[C@H]2C(=O)NC2CCCCC2)cc1	3	.	-3	1	15
COc1ccc(C2=CSC(/N=C/c3ccc(F)cc3)=NN2)cc1	-3	70*	0	1	18
O=[N+]([O-])c1cccc(-c2nc(-c3cccs3)c(-c3cccs3)[nH]2)c1	0	63*	-3	4	7
O=S1(=O)CC(N2CCN(CCO)CC2)CN1Cc1cn(Cc2cccc(C(F)(F)F)c2)nn1 (centres undefined)	1	.	.	.	.
Cc1nc(SCC(=O)Nc2ccc3[nH]c(=O)[nH]c3c2)nc(C)c1C	-1	17	0	-1	-3
Cc1ccc(NC(=O)CN2C(=O)S/C(=C\c3ccccn3)C2=O)cc1	-4	11	-1	-2	8
O=C(Nc1cccc(-n2cnnn2)c1)c1ccncc1	-1	17	3	0	-2
COc1ccc(NC(=S)N(CCc2c(C)[nH]c3ccc(C)cc23)Cc2cccnc2)cc1	0	54*	-2	-2	2
COc1ccc(NC(C)=O)cc1NC(=O)c1ccc2ccccc2c1	-2	74*	-1	4	20
SMILES	m5-HT2A agonist	AHR activator	FXN GAA850 act	MC4R barr agon	MC4R antagonist
Cc1sc2nc(SCC(=O)NCc3ccco3)[nH]c(=O)c2c1C	4	55*	3	-1	4
CCN(CC)C(=O)c1[nH]cnc1C(=O)Nc1ccc(Cl)cc1	2	75*	3	2	-2
CCOc1cc(NC(=S)NCC2CCCO2)c(OCC)cc1NC(=O)c1ccc(OC)cc1 (centres undefined)	-4	3	-1	-1	7
Cc1cccc(-c2cc3nc(C)cc(NCCCn4ccnc4)n3n2)c1	1	48*	2	-2	-3
CC(C)c1ccc(NC(=O)C2CCCCN2S(=O)(=O)c2ccccc2)cc1 (centres undefined)	2	5	0	-4	0
O=C(Nc1c(F)cc(F)cc1Br)c1cccnc1	2	1	-1	-1	0
CCc1nc(SCC(=O)c2ccccc2)c2ccccc2n1	-1	51*	7	2	7
COCC(=O)Nc1nc2ccccc2s1	5	21	1	-2	5
CN(CC(=O)NCC(=O)Nc1ccc(F)c(F)c1F)C1CCS(=O)(=O)C1 (centres undefined)	-3	1	2	-1	0
COc1ccc(-c2cc3ccc(F)cc3cn2)cc1	-5	47*	4	1	2
Cc1ccc(COC(=O)NCc2cccnc2)cc1	-2	3	-1	-1	-1
CCOC(=O)c1c(CN2CCNCC2)nc2ccc(Cl)cc2c1-c1ccccc1	-10	.	-1	3	4
c1ccc2c(c1)[nH]c1c3ccccc3sc21	-5	39	0	8.3*	14
O=C(/C=C\c1ccccc1[N+](=O)[O-])Nc1ccccc1	-8	40	3	-3	12
Cc1cc(NS(=O)(=O)c2ccc(Nc3nc(-c4ccc(O)cc4)cs3)cc2)no1	-4	60*	2	-2	4
CCn1c(SCC(=O)N(C)c2ccccc2)nc2c([nH]c3ccccc32)c1=O	-2	72*	2	-1	-23
O=C(C[n+]1cc(Br)cc2ccccc21)c1ccc(Cl)cc1	0	73*	2	-1	-2
Cc1cc(C(=O)CCl)c(C)n1CCc1ccc(Cl)cc1	6	-8	-6	8	20
CCOc1ccc(Nc2nc3cc(S(=O)(=O)CC)ccc3o2)cc1	-3	64*	3	0	1
O=C1[C@H]2[C@@H](c3ccc(F)cc3)N3C(=O)N(c4ccccc4)C(=O)[C@@]3(Cc3ccc(Cl)cc3)[C@H]2C(=O)N1C1CCCCC1	-3	2	11*	1	18
COc1cccc(C=NNc2nnc(NN=Cc3cccc(OC)c3OC)c3ccccc23)c1OC	6	.	-3	0	-23
CCOC(=O)N/N=C/c1cn(Cc2ccc(Cl)cc2)c2ccccc12	-5	46	-1	8.8*	-5
C(=NNc1ccc2ccccc2n1)c1ccccn1	-9	.	.	.	.
CCCc1ccc(OCc2ccc(C(=O)NCc3cccnc3)o2)c(OC)c1	-3	51*	0	0	4
CCC(=O)NC(=S)Nc1ccc(NC(=O)COc2ccc(Cl)cc2Cl)cc1	-1	4	-2	18*	1
CCC(C)c1ccc(Nc2ncccc2C#N)cc1 (centres undefined)	5	61*	2	3	-1
CCOC(=O)C1C(=O)C=C(Nc2ccccc2F)CC1c1ccccc1 (centres undefined)	-2	-1	2	-1	16
O=C(NCCc1csc(-c2cccnc2)n1)c1ccc(Br)o1	1	65*	-2	0	0
OC(c1cc(C(F)(F)F)nc2c(Cl)cc(Cl)cc12)C1CCCCN1 (centres undefined)	4	1	-7	0	-4
